pKi: −log10 of the molar value. Calls of active or inactive are those of the source. No cut-off for these calls is given here.
How the values were obtained:
[1] = target: Cannabinoid receptor 1 (Mus musculus, UniProt P47746); assay: Displacement of [3H]-CP55940 from CD1 mouse brain (minus cerebellum) CB1 receptor by liquid scintillation counting; format: tissue-based
How it was run: (§1)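 Male CD1 mouse tissue homogenised in ice-cold TME buffer (50 mM Tris–HCl, 1 mM EDTA, 3.0 mM MgCl2, pH 7.4); membranes (30–80 µg protein) incubated with 0.5–1 nM [3H]-CP-55,940, 1 h, 30 °C, with 5 mg/mL fatty acid-free BSA. Non-specific binding with 1 µM CP-55,940. GF/C filtration. Triplicate, ≥5 independent experiments; IC50 by sigmoid fit converted to Ki.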

[2] = target: Cannabinoid receptor 2 (Mus musculus, UniProt P47936); assay: Displacement of [3H]-CP55940 from CD1 mouse spleen CB2 receptor by liquid scintillation counting; how it was run: as §1
[3] = organism: Mus musculus; assay: Selectivity ratio of Ki for CD1 mouse brain (minus cerebellum) CB1 receptor to Ki for CD1 mouse spleen CB2 receptor; format: tissue-based
[4] = target: Cannabinoid receptor 2 (Homo sapiens) (UniProt P34972); assay: Inhibition of CB2 receptor in HL60 cells assessed as inhibition of ERK1/2 phosphorylation after 15 mins by Western blotting analysis; format: cell-based; conditions: HL-60
Chain of Cannabinoid receptor 2 (Homo sapiens) (P34972 whole entry): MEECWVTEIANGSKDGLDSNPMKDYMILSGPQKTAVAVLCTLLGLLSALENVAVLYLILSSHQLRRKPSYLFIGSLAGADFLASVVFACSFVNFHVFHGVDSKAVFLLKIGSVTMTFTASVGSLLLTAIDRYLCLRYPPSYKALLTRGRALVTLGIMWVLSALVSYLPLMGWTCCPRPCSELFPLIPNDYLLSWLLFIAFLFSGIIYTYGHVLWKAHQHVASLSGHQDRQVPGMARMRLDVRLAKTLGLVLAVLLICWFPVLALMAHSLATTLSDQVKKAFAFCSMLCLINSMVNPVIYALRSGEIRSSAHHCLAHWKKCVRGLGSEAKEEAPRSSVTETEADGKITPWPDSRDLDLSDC

Chain of Cannabinoid receptor 2 (P47936 whole entry): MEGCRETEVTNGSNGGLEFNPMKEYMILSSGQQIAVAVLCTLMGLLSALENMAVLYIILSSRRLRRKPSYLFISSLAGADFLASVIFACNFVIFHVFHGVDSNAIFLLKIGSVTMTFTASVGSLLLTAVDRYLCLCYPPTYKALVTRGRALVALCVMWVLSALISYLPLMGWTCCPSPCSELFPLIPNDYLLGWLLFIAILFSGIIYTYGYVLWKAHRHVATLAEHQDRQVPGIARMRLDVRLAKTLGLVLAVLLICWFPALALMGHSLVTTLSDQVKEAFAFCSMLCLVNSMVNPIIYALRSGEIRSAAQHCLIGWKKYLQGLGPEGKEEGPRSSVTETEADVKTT
Chain of Cannabinoid receptor 1 (P47746 whole entry): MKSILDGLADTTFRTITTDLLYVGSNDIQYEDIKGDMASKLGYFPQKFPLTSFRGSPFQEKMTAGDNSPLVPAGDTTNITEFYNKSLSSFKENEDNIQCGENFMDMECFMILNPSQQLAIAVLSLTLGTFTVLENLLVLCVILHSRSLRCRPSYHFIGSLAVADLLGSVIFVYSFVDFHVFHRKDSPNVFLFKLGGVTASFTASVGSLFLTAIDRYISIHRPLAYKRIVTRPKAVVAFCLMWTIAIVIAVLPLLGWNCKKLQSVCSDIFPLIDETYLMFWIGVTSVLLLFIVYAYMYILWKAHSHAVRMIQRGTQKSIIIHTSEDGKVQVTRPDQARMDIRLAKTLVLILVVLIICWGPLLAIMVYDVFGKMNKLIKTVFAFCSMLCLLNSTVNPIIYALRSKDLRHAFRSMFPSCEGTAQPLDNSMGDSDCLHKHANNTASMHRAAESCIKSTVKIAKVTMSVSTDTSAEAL

| Compound | pKi [1] | pKi [2] | Ratio Ki [3] | inhibition [4] |
| --- | --- | --- | --- | --- |
| Cc1csc2c1-c1c(c(C(=O)NC3C[C@@H](C)CC[C@@H]3C(C)C)nn1-c1ccc(Cl)cc1Cl)C2 (stereo partly specified) | 5.49 | 8.17 | 486 | Active |
| Cc1csc2c1-c1c(c(C(=O)NN3CCOCC3)nn1-c1ccc(Cl)cc1Cl)C2 | 5.33 | 6.13 | 6.3 | Active |
| Cc1ccc(Cn2nc(C(=O)NN3CCCCC3)c3c2-c2c(C)csc2C3)cc1 | 6.42 | 6.90 | 3 | Active |
| Cc1csc2c1-c1c(c(C(=O)NC3CCCCC3)nn1-c1ccc(Cl)cc1Cl)C2 | 5.51 | 6.30 | 6.1 | Active |
| Cc1ccc(Cn2nc(C(=O)NC3C(C)(C)C4CC[C@@]3(C)C4)c3c2-c2c(C)csc2C3)cc1 (stereo partly specified) | 6.38 | 8.62 | 175 | Active |
| Cc1c(C(=O)c2cccc3ccccc23)c2cccc3c2n1[C@H](CN1CCOCC1)CO3 |  |  |  | Active |
| Cc1csc2c1-c1c(c(C(=O)NN3CCCCCC3)nn1-c1ccc(Cl)cc1Cl)C2 | 5.42 | 6.49 | 11.8 | Active |
| Cc1ccc(Cn2nc(C(=O)NN3CCCC3)c3c2-c2c(C)csc2C3)cc1 | 5.35 | 6.29 | 8.7 | Active |
| Cc1cc2c(s1)Cc1c(C(=O)NN3CCCC3)nn(-c3ccc(Cl)cc3Cl)c1-2 | 5.86 | 7.42 | 36.2 | Active |
| Cc1csc2c1-c1c(c(C(=O)NC3C(C)(C)C4CC[C@@]3(C)C4)nn1-c1ccc(Cl)cc1Cl)C2 (stereo partly specified) | 5.65 | 8.28 | 424 | Active |
| Cc1cc2c(s1)Cc1c(C(=O)NC3CCCCC3)nn(-c3ccc(Cl)cc3Cl)c1-2 | 6.35 | 8.14 | 62.1 | Active |
| Cc1ccc(Cn2nc(C(=O)NC3C[C@@H](C)CC[C@@H]3C(C)C)c3c2-c2c(C)csc2C3)cc1 (stereo partly specified) | 6.80 | 8.57 | 59.3 | Active |
| Cc1ccc(Cn2nc(C(=O)NN3CCOCC3)c3c2-c2c(C)csc2C3)cc1 | 5.35 | 5.75 | 2.6 | Active |
| Cc1csc2c1-c1c(c(C(=O)NN3CCCC3)nn1-c1ccc(Cl)cc1Cl)C2 | 5.33 | 6.09 | 5.8 | Active |
| Cc1ccc(Cn2nc(C(=O)NC3C[C@@H](C)CC[C@@H]3C(C)C)c3c2-c2cc(C)sc2C3)cc1 (stereo partly specified) | 6.74 | 8.32 | 37.5 | Active |
| Cc1ccc(Cn2nc(C(=O)NN3CCCCCC3)c3c2-c2c(C)csc2C3)cc1 | 5.89 | 7.16 | 18.5 | Active |
| Cc1cc2c(s1)Cc1c(C(=O)NC3C[C@@H](C)CC[C@@H]3C(C)C)nn(-c3ccc(Cl)cc3Cl)c1-2 (stereo partly specified) | 8.19 | 8.29 | 1.3 | Active |
| Cc1cc2c(s1)Cc1c(C(=O)NN3CCCCC3)nn(-c3ccc(Cl)cc3Cl)c1-2 | 6.36 | 8.64 | 191 | Active |
| Cc1csc2c1-c1c(c(C(=O)NN3CCCCC3)nn1-c1ccc(Cl)cc1Cl)C2 | 5.41 | 6.24 | 6.8 | Active |
| Cc1ccc(Cn2nc(C(=O)NC3CCCCC3)c3c2-c2c(C)csc2C3)cc1 | 5.70 | 6.72 | 10.4 | Active |
| Cc1cc2c(s1)Cc1c(C(=O)NN3CCCCCC3)nn(-c3ccc(Cl)cc3Cl)c1-2 | 6.35 | 8.96 | 402 | Active |
